Results from ChEMBL document CHEMBL4266005, “Discovery of a Biologically Active Bromodomain Inhibitor by Target-Directed Dynamic Combinatorial Chemistry” (ACS Med Chem Lett, 2018).
The source made the active and inactive calls. The rule behind the calls is not given here.

What was measured:
[1] = tested on: Trypanosoma cruzi; test: Binding affinity to recombinant Trypanosoma cruzi His/haemaglutinin-tagged BDF3 expressed in Escherichia coli BL21 assessed as compound amplification factor at 75 uM by LC-MS based dynamic combinatorial chemistry analysis
How it was run: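 A dynamic acylhydrazone library was built from six aldehydes and four acylhydrazides (75 μM each) in 100 mM ammonium acetate, pH 6.5, with 3.75 mM aniline. It reached constant composition by about 10 h and was run with or without 100 μM recombinant TcBDF3. Amplification factor is the LC–MS peak area with template divided by the area without template.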

[2] = tested on: Trypanosoma cruzi; test: Antitrypanosomal activity against Trypanosoma cruzi Dm28c […] infected in African green monkey Vero cells at 25 uM after 48 hrs by CPRG/Nonidet reagent based beta-galactosidase reporter gene assay; assay type: functional, organism-based
[3] = tested on: Trypanosoma cruzi; test: (§1) Binding affinity to recombinant Trypanosoma cruzi His/haemaglutinin-tagged BDF3 expressed in Escherichia coli BL21 by fluorescence spectra analysis
How it was run: (§2)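 Intrinsic tryptophan (W117) fluorescence spectra were recorded for 10 μM recombinant TcBDF3 in 100 mM ammonium acetate, pH 6.5, alone and with increasing ligand; building blocks were tested at 100 μM. Quenching was analyzed by Stern–Volmer, modified Stern–Volmer and double-logarithmic plots, and Kd came from the double-logarithmic plot.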

[4] = tested on: Trypanosoma cruzi; test: Binding affinity to recombinant Trypanosoma cruzi His/haemaglutinin-tagged BDF3 expressed in Escherichia coli BL21 assessed as change in melting temperature by SYPRO orange based thermal shift assay
[5] = Selectivity index, ratio of IC50 for African green monkey Vero cells to IC50 for Trypanosoma cruzi Dm28c amastigotes infected in African green monkey Vero cells; assay type: toxicity; details: read-out: Ratio IC50
How it was run: (§3)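 Selectivity index is the Vero cell toxicity IC50 divided by the IC50 against the relevant extracellular or intracellular parasite form.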

[6] = tested on: Trypanosoma cruzi; test: Antitrypanosomal activity against Trypanosoma cruzi Dm28c epimastigotes infected in African green monkey Vero cells after 72 hrs by CPRG/Nonidet reagent based beta-galactosidase reporter gene assay; assay type: functional, organism-based
How it was run: (§4)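 β-Galactosidase-expressing parasites were exposed to 0–200 μM of compound. Growth inhibition was read from β-galactosidase activity, and IC50 was obtained by nonlinear regression of activity against concentration.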

[7] = Selectivity index, ratio of IC50 for African green monkey Vero cells to IC50 for Trypanosoma cruzi Dm28c trypomastigotes infected in African green monkey Vero cells; assay type: toxicity; details: read-out: Ratio IC50; how it was run: as §3
[8] = tested on: Trypanosoma cruzi; test: Antitrypanosomal activity against Trypanosoma cruzi Dm28c trypomastigotes infected in African green monkey Vero cells after 24 hrs by CPRG/Nonidet reagent based beta-galactosidase reporter gene assay; assay type: functional, organism-based; how it was run: as §4
[9] = Selectivity index, ratio of IC50 for African green monkey Vero cells to IC50 for Trypanosoma cruzi Dm28c epimastigotes infected in African green monkey Vero cells; assay type: toxicity; details: read-out: Ratio IC50; how it was run: as §3
[10] = tested on: Vero; test: Cytotoxicity against African green monkey Vero cells after 72 hrs by MTT assay; assay type: cell-based; details: Chlorocebus sabaeus
[11] = tested on: Trypanosoma cruzi; test: Antitrypanosomal activity against Trypanosoma cruzi Dm28c amastigotes infected in African green monkey Vero cells after 48 hrs by CPRG/Nonidet reagent based beta-galactosidase reporter gene assay; assay type: functional, organism-based; how it was run: as §4
[12] = tested on: Trypanosoma cruzi; test: Binding affinity to recombinant Trypanosoma cruzi His/haemaglutinin-tagged BDF3 expressed in Escherichia coli BL21 at 100 uM by fluorescence spectra analysis; how it was run: as §2
[13] = as §1; how it was run: as §2
[14] = tested on: Trypanosoma cruzi; test: Binding affinity to recombinant Trypanosoma cruzi His/haemaglutinin-tagged BDF3 Y123A/L130A double mutant expressed in Escherichia coli BL21 by fluorescence spectra analysis
How it was run: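 Intrinsic tryptophan fluorescence of 10 μM recombinant protein in 100 mM ammonium acetate, pH 6.5, measured with and without the hydrazone dynamic library. Maximum emission was normalized and compared.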

[15] = tested on: Trypanosoma cruzi; test: Binding affinity to recombinant Trypanosoma cruzi His/haemaglutinin-tagged BDF3 Y123A/L130A double mutant expressed in Escherichia coli BL21 by LC-MS based dynamic combinatorial chemistry analysis
How it was run: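 Dynamic library of six aldehydes and four acylhydrazides (75 μM each) in 100 mM ammonium acetate, pH 6.5, with 3.75 mM aniline, equilibrated about 10 h, with and without 100 μM recombinant protein. Read-out: LC–MS peak areas. Amplification factor = peak area in templated library ÷ peak area in untemplated library.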

[16] = tested on: Trypanosoma cruzi; test: Binding affinity to recombinant Trypanosoma cruzi His/haemaglutinin-tagged BDF3 Y123A/L130A double mutant expressed in Escherichia coli BL21 assessed as change in melting temperature at 10 uM by SYPRO orange based thermal shift assay
[17] = tested on: Trypanosoma cruzi; test: Binding affinity to recombinant Trypanosoma cruzi His/haemaglutinin-tagged BDF3 expressed in Escherichia coli BL21 assessed as change in melting temperature at 10 uM by SYPRO orange based thermal shift assay

SMILES | fold change (FC) [1] | other results
O=C(O)c1ccc(/C=N/NC(=O)c2ccccc2)cc1 | < 1 | 
COc1cc(/C=N/NC(=O)c2cccs2)cc(OC)c1OC | 1.2 | Activity [2]: Active; Activity [3]: Active; Activity [4]: Active
CC1CS(=O)(=O)CCN1/N=C/c1ccc([N+](=O)[O-])o1 (stereo not drawn) [NIFURTIMOX] |  | selectivity ratio [5]: 38; IC50 [6]: 8 µM; selectivity ratio [7]: 16; IC50 [8]: 7 µM; selectivity ratio [9]: 14; IC50 [10]: 115 µM; IC50 [11]: 3 µM
NNC(=O)c1cccs1 |  | Activity [12]: inactive
O=C(N/N=C/c1ccc(CO)o1)c1cccs1 | < 1 | 
O=C(N/N=C/CCC/C=N/NC(=O)c1cccs1)c1cccs1 | 1.5 to 2 | 
COc1cc(/C=N/NC(=O)c2cccs2)ccc1O | 2.4 | selectivity ratio [5]: > 15; IC50 [6]: 23 µM; selectivity ratio [7]: > 11; Kd [13]: 1.7 µM; Activity [14]: inactive; IC50 [8]: 17.8 µM; Activity [15]: inactive; ΔTm [16]: 0.4 °C; selectivity ratio [9]: > 9; ΔTm [17]: 3.43 °C; IC50 [10]: > 200 µM; IC50 [11]: 13.1 µM
COc1cc(C=O)ccc1O |  | Activity [12]: inactive
O=C(N/N=C/CCC/C=N/NC(=O)c1ccncc1)c1ccccc1 | < 1 | 
O=C(Cn1ccnc1[N+](=O)[O-])NCc1ccccc1 [BENZNIDAZOLE] |  | IC50 [6]: 18.2 µM; IC50 [8]: 27.1 µM; IC50 [10]: 30.2 µM; IC50 [11]: 3.92 µM
COc1cc(/C=N/NC(=O)c2ccco2)ccc1O | 1.5 to 2 | 
O=C(N/N=C/CCC/C=N/NC(=O)c1ccco1)c1ccncc1 | < 1 | 
O=C(N/N=C/c1ccc(CO)o1)c1ccccc1 | < 1 | 
COc1cc(/C=N/NC(=O)c2ccccc2)ccc1O | 1.5 to 2 | 
O=C(N/N=C/[C@H](O)[C@H](O)[C@H](O)[C@@H](O)CO)c1cccs1 | < 1 | 
O=C(N/N=C/CCC/C=N/NC(=O)c1ccncc1)c1ccncc1 | < 1 | 
O=C(N/N=C/CCC/C=N/NC(=O)c1cccs1)c1ccco1 | < 1 | 

Continued, in another order:

fold change (FC) [1] | SMILES | other results
< 1 | O=C(N/N=C/c1ccc(CO)o1)c1ccco1 | 
< 1 | O=C(N/N=C/CCC/C=N/NC(=O)c1ccccc1)c1ccccc1 | 
1.5 to 2 | O=C(N/N=C/[C@H](O)[C@H](O)[C@H](O)[C@@H](O)CO)c1ccccc1 | 
< 1 | O=C(N/N=C/CCC/C=N/NC(=O)c1ccco1)c1ccco1 | 
< 1 | O=C(N/N=C/[C@H](O)[C@H](O)[C@H](O)[C@@H](O)CO)c1ccco1 | 
< 1 | O=C(O)c1ccc(/C=N/NC(=O)c2cccs2)cc1 | 
1.5 to 2 | O=C(N/N=C/[C@H](O)[C@H](O)[C@H](O)[C@@H](O)CO)c1ccncc1 | 
< 1 | COc1cc(/C=N/NC(=O)c2ccco2)cc(OC)c1OC | 
< 1 | COc1cc(/C=N/NC(=O)c2ccncc2)ccc1O | 
< 1 | O=C(O)c1ccc(/C=N/NC(=O)c2ccco2)cc1 | 
< 1 | O=C(N/N=C/CCC/C=N/NC(=O)c1cccs1)c1ccccc1 | 
< 1 | O=C(O)c1ccc(/C=N/NC(=O)c2ccncc2)cc1 | 
< 1 | O=C(N/N=C/CCC/C=N/NC(=O)c1cccs1)c1ccncc1 | 
< 1 | COc1cc(/C=N/NC(=O)c2ccncc2)cc(OC)c1OC | 
< 1 | O=C(N/N=C/c1ccc(CO)o1)c1ccncc1 | 
< 1 | O=C(N/N=C/CCC/C=N/NC(=O)c1ccco1)c1ccccc1 | 
< 1 | COc1cc(/C=N/NC(=O)c2ccccc2)cc(OC)c1OC | 
